SMILES strings stand for the structures.

In one data set the test system is J774.1. Kind of data set: Inhibition of nitric oxide production in LPS induced mouse J774.1 cells. It is filed as functional, cell-based. The method in brief: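 J774.1 cells are grown in DMEM with 10% FCS, penicillin and streptomycin. Adherent cells are plated at 1 × 10^5 cells/well and left 6 h at 37 °C in 5% CO2. Fresh medium with LPS 1 µg/mL and the compound at a range of concentrations is added for 24 h. Nitrite in the supernatant is measured with Griess reagent (10 min, room temperature, A550), with medium blank subtracted. % inhibition is taken against LPS-only wells. L-NMMA is the positive control.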

The nature of data set [1]: Cytotoxicity against LPS induced mouse J774.1 cells by MTT assay. The data set is classed as cell-based. The method in brief:
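LPS-stimulated J774.1 cells from the NO assay (1 × 10^5 cells/well, 24 h with LPS 1 µg/mL plus compound). After the supernatant is taken off, cells get fresh medium with MTT 2 mg/mL for 3 h at 37 °C in 5% CO2. Formazan is dissolved in DMSO and absorbance is read at 550 nm.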

A short description of data set [2]: Inhibition of NO production in LPS induced mouse J774.1 cells by Griess assay.

`C=C[C@H](C1=CC(=O)C(OC)=CC1=O)c1ccc(O)cc1` showed a half-maximal inhibitory concentration (IC50) in the data set with J774.1 of 11.5 µM. Further, in data set [1], the Activity was greater than 100 µM.

With `C=C[C@H](C1=CC(=O)C(OC)=CC1=O)c1ccccc1`, in the data set with J774.1, it took 38.8 µM to reach half-maximal inhibition (IC50).

On to `C=CC(c1ccccc1)C1(O)C(=O)C=C(OC)C(=O)C1O` (configuration not stated), for which the IC50 in the data set on J774.1 was 3.19 µM. The compound also registered an Activity in data set [1] greater than 100 µM.

In the data set on J774.1, `COc1ccc(C(=O)/C=C/c2ccccc2)c(O)c1` showed an IC50 of 5.4 µM. Also, the Activity in data set [1] is greater than 25 µM.

Compound `COC1=CC(O)(C/C=C/c2ccccc2)C(OC)=CC1=O` (configuration not stated) yielded an IC50 in the data set on J774.1 of 6.22 µM.

The compound `C=C[C@H](C1=CC(=O)C=CC1=O)c1ccccc1` showed an IC50 in the data set on J774.1 of 39.7 µM.

`C=C[C@@H](c1ccccc1)c1cc(O)ccc1O` returned an IC50 in the data set with J774.1 of 31.6 µM.

`CNC(=N)NCCC[C@H](N)C(=O)O` [TILARGININE]: the values for the IC50 (with J774.1; in data set [2]) were 31.6 µM and 27.1 µM, respectively.

(Values after ChEMBL document CHEMBL1143072, “Nitric oxide production inhibitory activity of flavonoids contained in trunk exudates of Dalbergia sissoo” (J Nat Prod, 2008).)
